Experimental data from PMC7906539 (Medicinal chemistry research : an international journal for …, 2020).
“Also recorded” adds a separate entry of the source.

Key:
[1] = molecular target: His-mHtt and GST-CaM (CaM–mHtt interaction) (Homo sapiens, UniProt P0DP23+P42858); assay: CaM/mHtt AlphaScreen binding assay; conditions: for IC50: read-out: AlphaScreen CaM–mHtt, IC50, triplicate
In short: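 His-mHtt (10 nM) preincubated 30 min with test compound, then GST-CaM (10 nM) added for 60 min at room temperature. Ni-chelate acceptor (10 μg/mL) and glutathione donor beads (15 μg/mL) are added for 2 h, then Alpha counts are read. Final 300–0.002 μM, triplicate; % inhibition normalized to DMSO controls.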

[2] = test system: SH-SY5Y cells; assay: Cytotoxicity assay; assay type: cell-based; conditions: for Cytotoxicity (SH-SY5Y cells, 24 h): 24 h incubation, CellTiter-Glo; for Cytotoxicity (SH-SY5Y cells, 24 h) / Cytotoxicity as stated in text: SH-SY5Y cells; for Cytotoxicity as stated in text: approximate value for both enantiomers
In short: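 SH-SY5Y cells seeded at 6000/well in 1:1 EMEM/F12 with 10% FBS. Exposure 24 h at 37 °C, then CellTiter-Glo luminescence read. Percent cytotoxicity normalized to DMSO controls.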

[3] = molecular target: death-associate protein kinase 1 (DAPK1) (Homo sapiens, UniProt P53355); assay: CaM-dependent kinase assay; assay type: biochemical; conditions: single concentration of 100 μM, in the presence of CaM
death-associate protein kinase 1 (DAPK1), sequence (P53355 1-363): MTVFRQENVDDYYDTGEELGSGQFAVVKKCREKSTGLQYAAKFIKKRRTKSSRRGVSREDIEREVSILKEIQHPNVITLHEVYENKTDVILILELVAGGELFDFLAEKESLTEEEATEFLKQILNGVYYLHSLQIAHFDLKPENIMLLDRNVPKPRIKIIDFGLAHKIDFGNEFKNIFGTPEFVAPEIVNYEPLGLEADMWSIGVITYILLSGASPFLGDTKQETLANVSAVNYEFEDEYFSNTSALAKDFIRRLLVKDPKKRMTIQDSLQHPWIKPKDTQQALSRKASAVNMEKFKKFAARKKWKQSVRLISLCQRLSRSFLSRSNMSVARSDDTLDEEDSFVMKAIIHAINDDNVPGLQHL
In short: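 Recombinant DAPK1 (25 ng), run with ADP-Glo at 5 μM ATP with native swine myelin basic protein as substrate, in the presence of CaM. Test compound is added at a single 100 μM (DMSO) and reacted 60 min at room temperature. Luminescence is read, and activity is expressed as percent of the no-compound reaction. Three experiments, ≥2 replicates each; mean ± SEM.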

[4] = test system: calcium/CaM-dependent kinase 2γ (CaMK2γ); assay: CaM-dependent kinase assay; assay type: biochemical, Human; conditions: single concentration of 100 μM, in the presence of CaM
In short: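 ADP-Glo reaction with CaMK2γ (12 ng), 25 μM ATP and Autocamtide-2 substrate, carried out with CaM present. Test compound is at a single 100 μM from DMSO; incubation 60 min at room temperature. Luminescent readout gives percent enzyme activity relative to the reaction without compound. Run three times with at least two replicates per experiment; mean ± SEM.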

[5] = test system: mHtt toxicity in PC12 cells; assay: Protection against mHtt toxicity in neuronal cell model for HD; assay type: cell-based; conditions: three different concentrations
In short: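 Each experiment run at least three times; values reported as mean ± standard error of the mean.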

His-mHtt and GST-CaM (CaM–mHtt interaction), sequence (P42858 whole entry, one chain of several): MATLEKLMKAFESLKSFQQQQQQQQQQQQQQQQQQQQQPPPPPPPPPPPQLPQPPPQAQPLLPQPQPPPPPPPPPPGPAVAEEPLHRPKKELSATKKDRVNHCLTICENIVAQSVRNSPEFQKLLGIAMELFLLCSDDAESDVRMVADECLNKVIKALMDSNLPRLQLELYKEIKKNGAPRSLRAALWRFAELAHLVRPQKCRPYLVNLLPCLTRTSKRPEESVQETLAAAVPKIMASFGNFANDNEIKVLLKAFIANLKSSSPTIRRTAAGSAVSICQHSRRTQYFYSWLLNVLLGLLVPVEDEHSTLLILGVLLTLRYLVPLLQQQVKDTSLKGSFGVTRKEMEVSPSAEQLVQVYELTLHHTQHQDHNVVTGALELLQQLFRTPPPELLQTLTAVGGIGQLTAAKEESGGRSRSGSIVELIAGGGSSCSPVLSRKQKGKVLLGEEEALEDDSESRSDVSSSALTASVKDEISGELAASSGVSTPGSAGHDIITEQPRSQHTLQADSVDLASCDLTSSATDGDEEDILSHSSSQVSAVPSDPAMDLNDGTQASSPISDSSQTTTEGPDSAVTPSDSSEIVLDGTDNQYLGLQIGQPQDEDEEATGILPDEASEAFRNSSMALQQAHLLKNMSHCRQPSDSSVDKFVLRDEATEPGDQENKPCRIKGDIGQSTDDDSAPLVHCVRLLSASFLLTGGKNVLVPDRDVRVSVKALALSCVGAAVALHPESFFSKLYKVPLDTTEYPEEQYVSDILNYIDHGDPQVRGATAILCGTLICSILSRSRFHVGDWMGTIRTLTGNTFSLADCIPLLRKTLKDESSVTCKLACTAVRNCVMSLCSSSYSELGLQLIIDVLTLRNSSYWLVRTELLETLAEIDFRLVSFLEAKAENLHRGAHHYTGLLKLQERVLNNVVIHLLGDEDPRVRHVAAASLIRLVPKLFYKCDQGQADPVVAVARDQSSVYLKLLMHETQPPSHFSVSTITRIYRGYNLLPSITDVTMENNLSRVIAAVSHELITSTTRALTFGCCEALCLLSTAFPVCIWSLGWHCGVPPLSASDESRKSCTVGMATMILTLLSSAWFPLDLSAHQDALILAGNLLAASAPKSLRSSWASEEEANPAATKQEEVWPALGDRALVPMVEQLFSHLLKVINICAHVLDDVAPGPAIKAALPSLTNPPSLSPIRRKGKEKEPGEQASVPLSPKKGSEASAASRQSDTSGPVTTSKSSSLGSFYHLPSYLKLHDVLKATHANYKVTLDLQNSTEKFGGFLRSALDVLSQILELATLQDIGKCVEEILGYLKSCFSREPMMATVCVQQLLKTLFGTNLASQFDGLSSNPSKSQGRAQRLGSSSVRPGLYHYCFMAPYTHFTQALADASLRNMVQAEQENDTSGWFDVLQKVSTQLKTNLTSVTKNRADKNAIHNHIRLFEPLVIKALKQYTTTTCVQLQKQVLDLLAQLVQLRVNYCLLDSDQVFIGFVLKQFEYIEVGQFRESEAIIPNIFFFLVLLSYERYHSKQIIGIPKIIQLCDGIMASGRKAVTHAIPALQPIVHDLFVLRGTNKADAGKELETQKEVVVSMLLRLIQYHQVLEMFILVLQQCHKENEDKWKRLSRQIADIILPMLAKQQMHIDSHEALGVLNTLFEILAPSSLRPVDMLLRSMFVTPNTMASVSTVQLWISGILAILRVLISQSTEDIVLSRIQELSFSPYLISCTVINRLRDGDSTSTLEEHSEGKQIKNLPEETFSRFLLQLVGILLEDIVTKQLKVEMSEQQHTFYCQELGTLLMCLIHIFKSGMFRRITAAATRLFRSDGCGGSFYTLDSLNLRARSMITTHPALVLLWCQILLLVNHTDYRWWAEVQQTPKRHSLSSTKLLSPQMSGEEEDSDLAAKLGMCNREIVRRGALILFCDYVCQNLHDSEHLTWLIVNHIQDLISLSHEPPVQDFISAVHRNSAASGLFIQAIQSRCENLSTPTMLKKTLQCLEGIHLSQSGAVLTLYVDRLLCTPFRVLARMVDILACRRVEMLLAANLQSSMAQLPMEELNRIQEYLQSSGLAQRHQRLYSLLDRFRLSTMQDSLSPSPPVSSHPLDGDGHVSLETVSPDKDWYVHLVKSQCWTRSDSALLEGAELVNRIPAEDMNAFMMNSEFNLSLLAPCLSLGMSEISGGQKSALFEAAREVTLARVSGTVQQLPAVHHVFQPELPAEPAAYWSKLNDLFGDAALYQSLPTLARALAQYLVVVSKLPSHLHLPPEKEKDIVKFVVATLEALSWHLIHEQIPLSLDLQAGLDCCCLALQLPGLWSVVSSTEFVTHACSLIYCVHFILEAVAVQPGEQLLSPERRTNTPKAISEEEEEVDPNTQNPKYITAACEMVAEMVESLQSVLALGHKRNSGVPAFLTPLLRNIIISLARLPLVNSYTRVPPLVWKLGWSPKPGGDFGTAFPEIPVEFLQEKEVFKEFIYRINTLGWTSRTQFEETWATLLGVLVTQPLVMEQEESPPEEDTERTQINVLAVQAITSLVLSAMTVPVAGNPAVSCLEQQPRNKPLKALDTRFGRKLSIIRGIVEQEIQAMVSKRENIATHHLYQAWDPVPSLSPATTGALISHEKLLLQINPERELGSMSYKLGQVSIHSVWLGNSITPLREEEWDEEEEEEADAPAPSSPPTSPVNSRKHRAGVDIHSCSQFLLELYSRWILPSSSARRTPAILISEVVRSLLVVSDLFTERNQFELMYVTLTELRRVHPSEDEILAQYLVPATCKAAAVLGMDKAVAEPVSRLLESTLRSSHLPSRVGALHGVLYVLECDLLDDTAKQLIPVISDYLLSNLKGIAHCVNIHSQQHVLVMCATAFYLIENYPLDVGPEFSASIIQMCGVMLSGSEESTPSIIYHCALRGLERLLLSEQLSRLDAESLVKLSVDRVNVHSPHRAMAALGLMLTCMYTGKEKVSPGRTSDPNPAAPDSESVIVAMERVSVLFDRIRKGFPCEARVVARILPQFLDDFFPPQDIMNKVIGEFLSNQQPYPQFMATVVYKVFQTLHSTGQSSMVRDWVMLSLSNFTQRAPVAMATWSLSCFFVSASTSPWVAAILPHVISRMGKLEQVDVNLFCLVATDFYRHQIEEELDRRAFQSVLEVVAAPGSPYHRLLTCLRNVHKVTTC

| SMILES | IC50 [1] [µM] | Cytotoxicity (SH-SY5Y cells, 24 h) [2] [µM] | other results |
| --- | --- | --- | --- |
| C=C1CCN([C@@H](CC(C)C)C(=O)NCc2ccccc2)S(=O)(=O)c2ccccc21 [Compound 9b] | 12.4 | >300 |  |
| C=C1CCN([C@@H](CC(C)C)C(=O)NCc2ccc(Cl)cc2)S(=O)(=O)c2ccccc21 [Compound 9c, (S)-N-(4-Chlorobenzyl)-4-methyl-2-(5-methylene-1,1-dioxido-4,5-dihydrobenzo[f][1,2]thiazepin-2(3H)-yl) pentanamide] | 2.8 | 94 ± 3 | Cytotoxicity as stated in text [2]: ca. 90 pM; Inhibition of DAPK1 enzyme activity (in words) [3]: did not significantly inhibit; Inhibition of CaMK2γ enzyme activity (in words) [4]: did not significantly inhibit |
| C=C1CCN([C@@H](CC(C)C)C(=O)NCc2ccc(Cl)c(C(F)(F)F)c2)S(=O)(=O)c2ccccc21 [Compound 9d, (S)-N-(4-Chloro-3-(trifluoromethyl)benzyl)-4-methyl-2-(5-methylene-1,1-dioxido-4,5-dihydrobenzo[f][1,2]thiazepin-2 (3H)-yl)pentanamide] | 1.38 | >300 | Inhibition of DAPK1 enzyme activity (in words) [3]: did not significantly inhibit; Inhibition of CaMK2γ enzyme activity (in words) [4]: did not significantly inhibit; Protection against mHtt toxicity (in words) [5]: barely measurable activity; also recorded: do not show protection; also recorded: no significant rescue of the toxicity |
| C=C1CCN([C@@H](CC(C)C)C(=O)NCc2ccc(C)cc2)S(=O)(=O)c2ccccc21 [Compound 9e, (S)-4-Methyl-N-(4-methylbenzyl)-2-(5-methylene-1,1-dioxido-4,5-dihydrobenzo[f][1,2]thiazepin-2(3H)-yl) pentanamide] | 15 | 102 ± 7 |  |
| C=C1CCN([C@@H](CC(C)C)C(=O)NCc2ccc(OC)cc2)S(=O)(=O)c2ccccc21 [Compound 9f, (S)-N-(4-Methoxybenzyl)-4-methyl-2-(5-methylene-1,1-dioxido-4,5-dihydrobenzo[f][1,2]thiazepin-2(3H)-yl) pentanamide] | > 300 | >300 | Disruption of mHtt-CaM PPI (in words) [1]: lost all mHtt-CaM disruption activity |
| C=C1CCN([C@@H](CC(C)C)C(=O)NCC2CCCCC2)S(=O)(=O)c2ccccc21 [Compound 9g, (S)-N-(Cyclohexylmethyl)-4-methyl-2-(5-methylene-1,1-dioxido-4,5-dihydrobenzo[f][1,2]thiazepin-2(3H)-yl) pentanamide] | 16.6 | 101 ± 5 |  |
| C=C1CCN([C@H](CC(C)C)C(=O)NCc2ccccc2)S(=O)(=O)c2ccccc21 [Compound 10b, (R)-N-Benzyl-4-methyl-2-(5-methylene-1,1-dioxido-4,5-dihydrobenzo[f][1,2]thiazepin-2(3H)-yl)pentanamide] | 12.7 | 87 ± 2 |  |
| C=C1CCN([C@H](CC(C)C)C(=O)NCc2ccc(Cl)cc2)S(=O)(=O)c2ccccc21 [Compound 10c, (R)-N-(4-Chlorobenzyl)-4-methyl-2-(5-methylene-1,1-dioxido-4,5-dihydrobenzo[f][1,2]thiazepin-2(3H)-yl) pentanamide] | 3 | 86 ± 9 | Cytotoxicity as stated in text [2]: ca. 90 pM; Inhibition of DAPK1 enzyme activity (in words) [3]: did not significantly inhibit; Inhibition of CaMK2γ enzyme activity (in words) [4]: did not significantly inhibit |
| C=C1CCN([C@H](CC(C)C)C(=O)NCc2ccc(C)cc2)S(=O)(=O)c2ccccc21 [Compound 10e, (R)-4-Methyl-N-(4-methylbenzyl)-2-(5-methylene-1,1-dioxido-4,5-dihydrobenzo[f][1,2]thiazepin-2(3H)-yl) pentanamide] | 15.1 | 64 ± 2.5 |  |
| C=C1CCN([C@H](CC(C)C)C(=O)NCc2ccc(OC)cc2)S(=O)(=O)c2ccccc21 [Compound 10f, (R)-N-(4-Methoxybenzyl)-4-methyl-2-(5-methylene-1,1-dioxido-4,5-dihydrobenzo[f][1,2]thiazepin-2(3H)-yl) pentanamide] | > 300 | >300 | Disruption of mHtt-CaM PPI (in words) [1]: lost all mHtt-CaM disruption activity |
| C=C1CCN([C@H](CC(C)C)C(=O)NCCc2ccc(Cl)c(Cl)c2)S(=O)(=O)c2ccccc21 [Compound 10h] | 0.5 | >300 | Inhibition of DAPK1 enzyme activity (in words) [3]: did not significantly inhibit; Inhibition of CaMK2γ enzyme activity (in words) [4]: did not significantly inhibit |
| CC(C)C[C@@H](C(=O)NCc1ccccc1)N1CCC(=O)c2ccccc2S1(=O)=O [Compound 11b, (S)-N-Benzyl-2-(1,1-dioxido-5-oxo-4,5-dihydrobenzo[f][1,2]thiazepin-2(3H)-yl)-4-methylpentanamide] | 14.6 | 43.8 |  |
| Cc1ccc(CNC(=O)[C@H](CC(C)C)N2CCC(=O)c3ccccc3S2(=O)=O)cc1 [Compound 11e, (S)-2-(1,1-Dioxido-5-oxo-4,5-dihydrobenzo[f][1,2]thiazepin-2(3H)-yl)-4-methyl-N-(4-methylbenzyl)pentanamide] | 24.5 | 43.4 |  |
| COc1ccc(CNC(=O)[C@H](CC(C)C)N2CCC(=O)c3ccccc3S2(=O)=O)cc1 [Compound 11f, (S)-2-(1,1-Dioxido-5-oxo-4,5-dihydrobenzo[f][1,2]thiazepin-2(3H)-yl)-N-(4-methoxybenzyl)-4-methylpentanamide] | 52.6 | 44.6 | Disruption of mHtt-CaM PPI (in words) [1]: retained marginal activity |
| CC(C)C[C@@H](C(=O)NCC1CCCCC1)N1CCC(=O)c2ccccc2S1(=O)=O [Compound 11g, (S)-W-(Cyclohexylmethyl)-2-(1,1-dioxido-5-oxo-4,5-dihydrobenzo[f][1,2]thiazepin-2(3H)-yl)-4-methylpentanamide] | 31 | 40.1 |  |

The remaining molecules from weak to strong by IC50 [1], led by results:

| IC50 [1] [µM] | SMILES | Cytotoxicity (SH-SY5Y cells, 24 h) [2] [µM] | other results |
| --- | --- | --- | --- |
| 12.2 | C=C1CCN([C@H](CC(C)C)C(=O)NCC2CCCCC2)S(=O)(=O)c2ccccc21 [Compound 10g, (R)-N-(Cyclohexylmethyl)-4-methyl-2-(5-methylene-1,1-dioxido-4,5-dihydrobenzo[f][1,2]thiazepin-2(3H)-yl) pentanamide] | 99 ± 4 |  |
| 11.2 | CC(C)C[C@@H](C(=O)NCc1ccc(Cl)cc1)N1CCC(=O)c2ccccc2S1(=O)=O [Compound 11c, (S)-N-(4-Chlorobenzyl)-2-(1,1-dioxido-5-oxo-4,5-dihydrobenzo[f][1,2]thiazepin-2(3H)-yl)-4-methylpentanamide] | 41.4 |  |
| 2.14 | CC(C)C[C@@H](C(=O)NCc1ccc(Cl)c(Cl)c1)N1CCC(=O)c2ccccc2S1(=O)=O [Compound 11a, (S) -N-(3,4-Dichlorobenzyl)-2-(1,1-dioxido-5-oxo-4,5-dihydrobenzo[f][1,2]thiazepin-2(3H)-yl)-4-methylpentanamide] | 39.8 |  |
| 2.03 | CC(C)C[C@@H](C(=O)NCc1ccc(Cl)c(C(F)(F)F)c1)N1CCC(=O)c2ccccc2S1(=O)=O [Compound 11d, (S)-N-(4-Chloro-3-(trifluoromethyl)benzyl)-2-(1,1-dioxido-5-oxo-4,5-dihydrobenzo[f][1,2]thiazepin-2(3H)-yl)-4-methylpentanamide] | 44.2 |  |
| 1.8 | C=C1CCN([C@H](CC(C)C)C(=O)NCc2ccc(Cl)c(C(F)(F)F)c2)S(=O)(=O)c2ccccc21 [Compound 10d, (R)-N-(4-Chloro-3-(trifluoromethyl)benzyl)-4-methyl-2-(5-methylene-1,1-dioxido-4,5-dihydrobenzo[f][1,2]thiazepin-2 (3H)-yl)pentanamide] | >300 |  |
| 1.03 | C=C1CCN([C@@H](CC(C)C)C(=O)NCc2ccc(Cl)c(Cl)c2)S(=O)(=O)c2ccccc21 [Compound 9a] | >300 | Disruption of mHtt-CaM PPI (in words) [1]: retained activity; Toxicity to SH-SY5Y cells (in words) [2]: no measurable toxicity |
| 0.98 | C=C1CCN([C@H](CC(C)C)C(=O)NCc2ccc(Cl)c(Cl)c2)S(=O)(=O)c2ccccc21 [Compound 10a, (R)-N-(3,4-Dichlorobenzyl)-4-methyl-2-(5-methylene-1,1-dioxido-4,5-dihydrobenzo[f][1,2]thiazepin-2(3H)-yl) pentanamide] | >300 |  |
| 0.97 | CC(C)C[C@@H](C(=O)NCCc1ccc(Cl)c(Cl)c1)N1CCC(=O)c2ccccc2S1(=O)=O [Compound 11h, (S)-N-(3,4-Dichlorophenethyl)-2-(1,1-dioxido-5-oxo-4,5-dihydrobenzo[f][1,2]thiazepin-2(3H)-yl)-4-methylpentanamide] | 32.3 |  |
